Among the data in ChEMBL document CHEMBL3272182 (J Med Chem, 1976) are Activity, Rf and Ratio values, retold here.

The structures appear in SMILES notation. Positions of bridges follow the written chain, without caps; N, C: chain ends. Non-standard residues stand in square brackets, D forms with d. Residues, ends and D or L forms follow the SMILES beside them. Mpa = O=C(O)CCS Where only a bound is given, the exact number is not on record here.

For series [1], the species on record is Rattus norvegicus. Kind of series: Vasopressor activity in rat. The note with it: in vivo. The class given is organism-based.
The species named for series [2] is Rattus norvegicus. Kind of series: Antidiuretic activity in rat. It counts as functional, Urine.
Series [3] in a line: Retardation factor of the compound by silica gel thin-layer chromatography.
In series [4] the target is T1, Oxytocin receptor (Rattus norvegicus) (UniProt P70536).
T1 sequence (whole entry): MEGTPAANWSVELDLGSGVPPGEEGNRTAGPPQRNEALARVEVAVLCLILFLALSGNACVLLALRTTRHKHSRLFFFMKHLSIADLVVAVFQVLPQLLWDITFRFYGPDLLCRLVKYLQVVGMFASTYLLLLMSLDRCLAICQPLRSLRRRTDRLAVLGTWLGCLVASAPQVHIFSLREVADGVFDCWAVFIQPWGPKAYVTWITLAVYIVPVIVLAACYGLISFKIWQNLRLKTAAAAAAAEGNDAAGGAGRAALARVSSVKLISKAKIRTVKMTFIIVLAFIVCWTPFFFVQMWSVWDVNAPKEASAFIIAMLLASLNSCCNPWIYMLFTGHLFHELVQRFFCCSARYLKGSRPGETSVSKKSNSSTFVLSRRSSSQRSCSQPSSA
The series can be described thus: Activity at oxytocin receptor in rat uterus. The class given is tissue-based.

In series [5] the target is T1, Oxytocin receptor (Rattus norvegicus). The series can be described thus: Activity at oxytocin receptor in rat uterus in presence of Mg2+. It counts as tissue-based.
The species entered for series [6] is Rattus norvegicus. The series can be described thus: Ratio of antidiuretic activity in rat to vasopressor activity in rat. The arrangement: species or system Urine. In a few lines: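 Antidiuretic and vasopressor potencies were each expressed in units/mg from rat assays. The A/P value is the antidiuretic potency divided by the vasopressor potency.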

Turning to `C[C@@H](O)[C@@H]1NC(=O)[C@H](Cc2ccccc2)NC(=O)[C@H](Cc2ccc(O)cc2)NC(=O)CCSSC[C@@H](C(=O)N2CCC[C@H]2C(=O)N[C@H](CCCNC(=N)N)C(=O)NCC(N)=O)NC(=O)[C@H](CC(N)=O)NC1=O`, the results for the Activity in series [1] and in series [2] were below 0.02 U/mg and 793 U/mg, respectively. This compound also gave a Rf in series [3] of 0.24.

In the case of `CC(C)[C@@H]1NC(=O)[C@H](Cc2ccccc2)NC(=O)[C@H](Cc2ccc(O)cc2)NC(=O)CCSSC[C@@H](C(=O)N2CCC[C@H]2C(=O)N[C@H](CCCNC(=N)N)C(=O)NCC(N)=O)NC(=O)[C@H](CC(N)=O)NC1=O` ([Mpa]YFVNCP[dR]G-NH2; disulfide 1-6), the Activity in series [1] is below 0.01 U/mg; in series [2] it was 1230 U/mg.

`NC(=O)CC[C@@H]1NC(=O)[C@H](Cc2ccccc2)NC(=O)[C@H](Cc2ccc(O)cc2)NC(=O)[C@@H](N)CSSC[C@@H](C(=O)N2CCC[C@H]2C(=O)N[C@H](CCCN=C(N)N)C(=O)NCC(N)=O)NC(=O)[C@H](CC(N)=O)NC1=O`: the Activity was found to be 0.4 U/mg in series [4], 1.1 U/mg in series [1], 114 U/mg in series [2] and 1.02 U/mg in series [5]. Also, in series [6], the Ratio is 30. In addition, the Rf in series [3] was determined as 0.1.

`N=C(N)NCCC[C@H](NC(=O)[C@@H]1CCCN1C(=O)[C@@H]1CSSC[C@H](N)C(=O)N[C@@H](Cc2ccc(O)cc2)C(=O)N[C@@H](Cc2ccccc2)C(=O)N[C@@H](CCC(N)=O)C(=O)N[C@@H](CC(N)=O)C(=O)N1)C(=O)NCC(N)=O` [VASOPRESSIN]: the Activity was 323 U/mg in series [2] and 25.5 U/mg in series [5]. For the same compound, in series [6], the Ratio is recorded as 1.

As for `C[C@@H](O)[C@@H]1NC(=O)[C@H](Cc2ccccc2)NC(=O)[C@H](Cc2ccc(O)cc2)NC(=O)CCSSC[C@@H](C(=O)N2CCC[C@H]2C(=O)N[C@@H](CCCN=C(N)N)C(=O)NCC(N)=O)NC(=O)[C@H](CC(N)=O)NC1=O`, the Activity was 30 U/mg in series [1] and 758 U/mg in series [2].

As to `N=C(N)NCCC[C@@H](NC(=O)[C@@H]1CCCN1C(=O)[C@@H]1CSSCCC(=O)N[C@@H](Cc2ccc(O)cc2)C(=O)N[C@@H](Cc2ccccc2)C(=O)N[C@@H](CCC(N)=O)C(=O)N[C@@H](CC(N)=O)C(=O)N1)C(=O)NCC(N)=O` (stereo in doubt; 4), the Activity came out at 47 U/mg in series [4] and 66 U/mg in series [5].

As to `NC(=O)CC[C@@H]1NC(=O)[C@H](Cc2ccccc2)NC(=O)[C@H](Cc2ccc(O)cc2)NC(=O)CCSSC[C@@H](C(=O)N2CCC[C@H]2C(=O)N[C@H](CCCN=C(N)N)C(=O)NCC(N)=O)NC(=O)[C@H](CC(N)=O)NC1=O` (stereo in doubt; 4) [DESMOPRESSIN], the Activity in series [1] is given as 346 U/mg; in series [2], 1390 U/mg. The Ratio in series [6] turned out to be 4. Besides, the Rf in series [3] was found to be 0.18.

On to `NC(=O)CC[C@@H]1NC(=O)[C@H](Cc2ccccc2)NC(=O)[C@H](Cc2ccc(O)cc2)NC(=O)CCSSC[C@@H](C(=O)N2CCC[C@H]2C(=O)N[C@H](CCCN=C(N)N)C(=O)NCC(N)=O)NC(=O)[C@H](CC(N)=O)NC1=O` (stereo in doubt; 6) [DESMOPRESSIN], for which the Activity was 0.39 U/mg in series [1] and 870 U/mg in series [2]. In addition, the Ratio in series [6] came out at 80. The same compound gave a Rf in series [3] of 0.21.

Take `N=C(N)NCCC[C@@H](NC(=O)[C@@H]1CCCN1C(=O)[C@@H]1CSSCCC(=O)N[C@@H](Cc2ccc(O)cc2)C(=O)N[C@@H](Cc2ccccc2)C(=O)N[C@@H](CCC(N)=O)C(=O)N[C@@H](CC(N)=O)C(=O)N1)C(=O)NCC(N)=O` (stereo in doubt; 6): in series [5], the Activity came out at 2.9 U/mg.
